Experimental findings from ChEMBL document CHEMBL1268810, “'Click' assembly of selective inhibitors for MAO-A” (Bioorg Med Chem Lett, 2010) are described below.

The target in assay [1] is T1, Amine oxidase [flavin-containing] A (Homo sapiens, UniProt P21397).
T1 sequence (P21397 whole entry): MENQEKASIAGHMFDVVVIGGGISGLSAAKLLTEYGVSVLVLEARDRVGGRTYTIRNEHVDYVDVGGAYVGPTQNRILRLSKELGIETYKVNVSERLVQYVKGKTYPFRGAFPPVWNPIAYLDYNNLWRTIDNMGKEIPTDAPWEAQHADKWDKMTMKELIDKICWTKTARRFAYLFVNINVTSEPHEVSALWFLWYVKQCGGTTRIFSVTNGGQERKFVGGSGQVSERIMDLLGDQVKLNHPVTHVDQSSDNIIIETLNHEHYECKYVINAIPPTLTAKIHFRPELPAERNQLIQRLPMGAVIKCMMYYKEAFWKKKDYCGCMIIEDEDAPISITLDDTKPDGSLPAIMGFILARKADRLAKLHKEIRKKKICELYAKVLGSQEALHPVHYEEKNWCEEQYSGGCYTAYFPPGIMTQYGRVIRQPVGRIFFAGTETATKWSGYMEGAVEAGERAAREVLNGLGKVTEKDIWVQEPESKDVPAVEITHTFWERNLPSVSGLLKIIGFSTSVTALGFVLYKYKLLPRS
The experiment in a line: Inhibition of MAOA by spectrofluorimetry. The method in brief: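 Fluorescence-based microplate assay for MAO-A and MAO-B inhibition, following the group's earlier reported method. Click reaction mixtures, made with CuSO4 and sodium ascorbate in t-BuOH/H2O (1:1) over 24 h, were diluted into 96-well plates from 0 to 100 μM. Fluorescence was read at λex 360 nm and λem 460 nm.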

Assay [2] is described as follows: Selectivity ratio, ratio of IC50 for MAOB to IC50 for MAOA.
The target of assay [3] is T2, Amine oxidase [flavin-containing] B (Homo sapiens, UniProt P27338).
T2 sequence (P27338 whole entry): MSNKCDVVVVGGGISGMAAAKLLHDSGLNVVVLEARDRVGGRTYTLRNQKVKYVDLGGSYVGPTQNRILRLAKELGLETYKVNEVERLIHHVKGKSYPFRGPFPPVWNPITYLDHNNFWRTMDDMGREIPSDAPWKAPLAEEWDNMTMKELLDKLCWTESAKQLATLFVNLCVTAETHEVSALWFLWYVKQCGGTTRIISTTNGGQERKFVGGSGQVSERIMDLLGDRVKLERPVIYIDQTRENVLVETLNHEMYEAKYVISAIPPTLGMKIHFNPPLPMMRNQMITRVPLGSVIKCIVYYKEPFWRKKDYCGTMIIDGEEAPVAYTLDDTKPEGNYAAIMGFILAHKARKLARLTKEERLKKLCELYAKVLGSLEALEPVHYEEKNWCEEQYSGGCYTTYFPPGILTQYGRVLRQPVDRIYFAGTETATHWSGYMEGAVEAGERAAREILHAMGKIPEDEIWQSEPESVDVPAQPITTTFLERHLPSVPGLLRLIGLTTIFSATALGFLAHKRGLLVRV
The experiment in a line: Inhibition of MAOB by spectrofluorimetry.

The structures appear in SMILES notation.

On to `NCc1cn(-c2ccccc2)nn1`, for which the IC50 was 0.97 µM in assay [1] and 511 µM in assay [3]. Further, the Ratio IC50 in assay [2] came to 526.

With `NCc1cn(-c2cccc(C(=O)O)c2)nn1`, the IC50 in assay [1] was determined as 50.7 µM; in assay [3] it was 62.1 µM. Further, the Ratio IC50 in assay [2] stood at 0.95.

Regarding `NCc1cn(-c2ccncc2)nn1`, the IC50 in assay [1] was 0.83 µM; in assay [3] it was 116 µM. The Ratio IC50 in assay [2] was 140.

For the compound `NCc1cn(-c2ccc(C(=O)O)cc2)nn1`, the IC50 in assay [1] is 19.6 µM; in assay [3], 56.9 µM. Moreover, the Ratio IC50 in assay [2] amounted to 2.89.

A word on the IC50: it is the concentration needed to halve the response being measured.
